Experimental data reported in publication PMC5884119 (Journal of medicinal chemistry, 2017).
In brackets after ≈: the same amount, converted by molar mass.

Key:
[1] = tested on: panel of Gram-positive and Gram-negative bacteria; assay: Antimicrobial activity against the whole panel; assay type: cell-based; settings: for antimicrobial activity against the tested strains (in words): statement in text over the panel of strains; for MIC: read-out: MICs across the tested strains
Hemolytic activity = assay type: cell-based
E. coli [2] = assay: Fluorescence microscopy; assay type: cell-based, Escherichia coli
In short: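 Test compound at 5 µg/mL applied to E. coli for 2 h, with untreated cells as controls. Cells stained with DAPI or with propidium iodide, a membrane-impermeant DNA intercalator that fluoresces red only when membranes are disrupted. Membrane damage assessed by fluorescence microscopy.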

[3] = tested on: P. aeruginosa (ATCC 27853); assay: MIC against P. aeruginosa; assay type: cell-based, Pseudomonas aeruginosa
MRSA [4] = assay: Fluorescence microscopy; assay type: cell-based, Staphylococcus aureus
Pseudomonas aeruginosa = settings: cited from earlier work
MRSA [5] = assay: Time-kill study, MRSA; assay type: cell-based, Staphylococcus aureus
MRSA [6] = assay: Drug resistance study; assay type: cell-based, Staphylococcus aureus; settings: incubated at half of MIC overnight, after 14 passages
E. coli [7] = assay: Time-kill study, E. coli; assay type: cell-based, Escherichia coli
[8] = tested on: ovarian cancer cells (C13); assay: Cytotoxicity toward ovarian cancer cells; assay type: cell-based
[9] = tested on: MRSA-induced lung inflammation; assay: Rat MRSA pneumonia model, lung pathology; assay type: in vivo
In short: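 Rats (n = 6 per group) inoculated intratracheally with 100 µL MRSA suspension. After 24 h (day 0), test compound 10 mg/kg given by intravenous tail-vein injection. Lung bacterial counts taken on days 3 and 5. Lung inflammation assessed by hematoxylin and eosin staining of lung tissue.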

[10] = even at 100 µg/mL, same experiment (Figure S2)

SMILES: CCCCCCCCCC(=O)N[C@@H](CCCCN)CN1CC(=O)N(CCCC)C1=O [Compound 5, (S)-N-(6-Amino-1-(3-butyl-2,4-dioxoimidazolidin-1-yl)hexan-2-yl)decanamide]
- antimicrobial activity against the tested strains (in words) [1]: does not have any antimicrobial activity

SMILES: CCCCCCCCCC(=O)N[C@@H](CCCCN)CN1CC(=O)N(C23CC4CC(CC(C4)C2)C3)C1=O [Compound 13, N-((S)-1-(3-((3R,5R,7R)-Adamantan-1-yl)-2,4-dioxoimidazolidin-1-yl)-6-aminohexan-2-yl)decanamide]
- antimicrobial activity against the tested strains (in words) [1]: decent activity across the panel of bacteria
- HC50 (Hemolytic activity): 125 µg/mL

SMILES: CCCCCCCCCC(=O)N[C@@H](CCCCN)CN1CC(=O)N(C2CCCCC2)C1=O [Compound 9, (S)-N-(6-Amino-1-(3-cyclohexyl-2,4-dioxoimidazolidin-1-yl)-hexan-2-yl)decanamide]
- antimicrobial activity against the tested strains (in words) [1]: starts to show activity toward a few bacterial strains

SMILES: O=C1CN(/N=C/c2ccc([N+](=O)[O-])o2)C(=O)N1 [Compound 26, nitrofurantoin, reference compound]
- membrane-disruption activity (E. coli [2]; [10]): did not show any membrane-disruption activity
- activity toward P. aeruginosa (in words) [3]: failed to show any activity
- MIC [1]: 6.25 to 25 µg/mL (≈ 26.2 to 105 µM)
- membrane-disruption activity (MRSA [4]; [10]): did not show any membrane-disruption activity
- not active up to (concentration) (Pseudomonas aeruginosa): > 100 µg/mL

SMILES: CCCCCCCCCC(=O)N[C@@H](CCCCN)CN1CC(=O)N(CC)C1=O [Compound 1, (S)-N-(6-Amino-1-(3-ethyl-2,4-dioxoimidazolidin-1-yl)hexan-2-yl)decanamide]
- antimicrobial activity against the tested strains (in words) [1]: did not exhibit any activity

SMILES: CCCCCCCCCCCC(=O)N[C@@H](Cc1ccccc1)CN1CC(=O)N(c2cccc(Cl)c2)C1=O [Compound 25, (S)-N-(1-(3-(3-Chlorophenyl)-2,4-dioxoimidazolidin-1-yl)-3-phenylpropan-2-yl)dodecanamide]
- antimicrobial activity against the tested strains (in words) [1]: failed to show any antimicrobial activity

SMILES: CCCCCCCCCCCCCCCC(=O)N[C@@H](CCCCN)CN1CC(=O)N(CC)C1=O [Compound 4, (S)-N-(6-Amino-1-(3-ethyl-2,4-dioxoimidazolidin-1-yl)hexan-2-yl)palmitamide]
- activity toward P. aeruginosa (in words) [3]: abolished

SMILES: CCCCCCCCCCCC(=O)N[C@@H](CCCCN)CN1CC(=O)N(c2cccc(Cl)c2)C1=O [Compound 22, (S)-N-(6-Amino-1-(3-(3-chlorophenyl)-2,4-dioxoimidazolidin-1-yl)hexan-2-yl)dodecanamide]
- membrane damage (DAPI and PI staining) (E. coli [2]; E. coli, 5 µg/mL, 2 h): damaged
- time to complete eradication (MRSA [5]; 2.0 µg/mL (4× MIC)): 60 min
- time to complete eradication (MRSA [5]; 25 µg/mL): 10 min
- MIC after serial passage (resistance development) (MRSA [6]): remained virtually unchanged
- time to complete eradication (E. coli [7]; 4.0 µg/mL (4× MIC)): 60 min
- time to complete eradication (E. coli [7]; 25 µg/mL): 30 min
- time to complete eradication (E. coli [7]; 50 µg/mL): 30 min
- MIC [1]: < 1 µg/mL
- IC50 [8]: 90 µg/mL (≈ 177 µM)
- membrane damage (DAPI and PI staining) (MRSA [4]; MRSA, 5 µg/mL, 2 h): damaged
- lung inflammation (H&E staining) ([9]; day 3): only mild inflammation was observed
- lung inflammation (H&E staining) ([9]; day 5): virtually matched normal conditions

SMILES: CN[C@H](CC(C)C)C(=O)N[C@H]1C(=O)N[C@@H](CC(N)=O)C(=O)N[C@H]2C(=O)N[C@H]3C(=O)N[C@H](C(=O)N[C@H](C(=O)O)c4cc(O)cc(O)c4-c4cc3ccc4O)[C@H](O)c3ccc(c(Cl)c3)Oc3cc2cc(c3O[C@@H]2O[C@H](CO)[C@@H](O)[C@H](O)[C@H]2O[C@H]2C[C@](C)(N)[C@H](O)[C@H](C)O2)Oc2ccc(cc2Cl)[C@H]1O [vancomycin, reference compound]
- lung inflammation (H&E staining) ([9]; day not given): some alleviation of this condition
